# Active and inactive are the calls of the source. No cut-off for these calls is given here.
# Legend:
# [1] = system: Fibroblast; test: Growth inhibition of human Gingival fibroblast at 50 uM after 72 hrs by MTS assay; type: cell-based
# In short: (§1)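 Gingival fibroblasts seeded at 1500 cells/well, then starved 6 h in noncomplete medium after 24 h. Exposed for 72 h to 5 nM–50 μM (DMSO 0.5% final), with or without H2O2 200 μM. MTS absorbance read at 490 nm and expressed as % proliferation vs control set to 100%. Mean ± SD of three replicates from two experiments.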
# [2] = system: Fibroblast; test: Induction of cell proliferation in human Gingival fibroblast at 0.5 to 10 uM after 72 hrs by MTS assay; type: functional, cell-based; in short: as §1
# [3] = system: Fibroblast; test: Antioxidant activity in human Gingival fibroblast assessed as reduction in intracellular ROS level at 1 uM after 72 hrs by H2DCFDA staining based fluorescence method; type: functional, cell-based
# In short: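 hGF (passage 4–7) seeded 5000 cells/well, treated 72 h in complete medium with or without H2O2 200 μM. Then loaded with 50 μM DCFH2-DA in PBS-glucose for 30 min. DCF fluorescence read at ex 485/em 520 nm and normalized to crystal violet absorbance at 595 nm. Expressed as % of control; three replicates, two independent experiments.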
# [4] = system: Fibroblast; test: Growth inhibition of human Gingival fibroblast at 5 uM after 72 hrs by MTS assay; type: cell-based
# In short: (§2)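 hGF (passage 4–7) seeded at 1500 cells/well. After 24 h, starved 6 h in noncomplete medium, then treated 72 h (5 nM–50 μM range, 0.5% DMSO final) with or without H2O2 (200 μM). Read by MTS absorbance at 490 nm as % proliferation vs control (100%). Mean ± SD, three replicates, two independent experiments.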
# [5] = system: Fibroblast; test: Protection against H202-induced cell cycle blockade in human Gingival fibroblast assessed as accumulation at S phase after 72 hrs by flow cytometry (reference value: 11.6%); type: functional
# In short: (§3)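 hGF seeded at 80 000 cells/well and treated in complete medium 72 h (1–5 μM) with or without H2O2 (200 μM). Percentage of cells in G0/G1, S and G2/M measured on a Muse cell analyzer with a cell cycle kit. Mean ± SD, two replicates, two independent experiments.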
# [6] = system: Fibroblast; test: Protection against H202-induced cell cycle blockade in human Gingival fibroblast assessed as accumulation at G2/M phase after 72 hrs by flow cytometry (reference value: 39.3%); type: functional; in short: as §3
# [7] = system: Fibroblast; test: Protective activity against H202-induced cell death in human Gingival fibroblast assessed as cell proliferation after 72 hrs by MTS assay (reference value: 50.9 +/- 4%); type: functional; in short: as §2
# [8] = system: Fibroblast; test: Antioxidant activity in human Gingival fibroblast assessed as reduction in H202-induced intracellular ROS level by measuring ROS production at […] after 72 hrs by H2DCFDA staining based fluorescence method (reference value: 181.9 +/- 7.4%); type: functional; design: scale not given: the % may be the effect or the level left
# In short: (§4)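 hGF seeded 5000 cells/well, treated 72 h with or without H2O2 (200 μM); then 30 min in PBS-glucose with 50 μM DCFH2-DA. DCF fluorescence read at 485/520 nm. Cells then fixed, crystal-violet stained and SDS-solubilized, with absorbance at 595 nm. Fluorescence normalized to A595 and expressed as % of control. Mean ± SD, three replicates, two independent experiments.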
# [9] = system: Fibroblast; test: Protection against H202-induced cell cycle blockade in human Gingival fibroblast assessed as accumulation at G0/G1 phase after 72 hrs by flow cytometry (reference value: 42.2%); type: functional; in short: as §3
# [10] = system: Fibroblast; test: Protection against H202-induced oxidative stress in human Gingival fibroblast assessed as reduction in p16Ink4a expression at 1 to 5 uM after 72 hrs by RT-PCR analysis; type: functional, cell-based
# In short: (§5)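 hGF (3500 cells/cm2) in complete medium, treated 72 h with or without H2O2 (200 μM). Real-time RT-PCR of total RNA for p53, p21 and p16INK4A. Levels normalized to β-actin and relative expression taken from Ct. Fold change vs control set to 1. Mean ± SD, two independent experiments in duplicate.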
# [11] = system: Fibroblast; test: Protection against H202-induced cell cycle blockade in human Gingival fibroblast assessed as accumulation at G2/M phase at 1 to 5 uM after 72 hrs by flow cytometry (reference value: 39.3%); type: functional; in short: as §3
# [12] = system: Fibroblast; test: Protection against H202-induced cell death in human Gingival fibroblast assessed as live cell at 1 to 5 uM after 72 hrs by flow cytometry (reference value: 85.1%); type: functional
# [13] = system: Fibroblast; test: Protection against H202-induced cell cycle blockade in human Gingival fibroblast assessed as accumulation at G0/G1 phase at 1 to 5 uM after 72 hrs by flow cytometry (reference value: 42.2%); type: functional; in short: as §3
# [14] = system: Fibroblast; test: Induction of cell cycle arrest in human Gingival fibroblast assessed as accumulation at S phase at 1 uM incubated for 72 hrs by flow cytometry (reference value: 5%); type: cell-based; in short: as §3
# [15] = system: Fibroblast; test: Protection against H202-induced oxidative stress in human Gingival fibroblast assessed as reduction in p21 expression at 1 to 5 uM after 72 hrs by RT-PCR analysis; type: functional, cell-based; in short: as §5
# [16] = system: Fibroblast; test: Effect on p16Ink4a mRNA expression in human Gingival fibroblast at 1 uM after 72 hrs by RT-PCR method; type: ADME, cell-based; in short: as §5
# [17] = system: Fibroblast; test: Effect on p53 mRNA expression in human Gingival fibroblast at 1 uM after 72 hrs by RT-PCR method; type: ADME, cell-based; in short: as §5
# [18] = system: Fibroblast; test: Protection against H202-induced oxidative stress in human Gingival fibroblast assessed as reduction in p53 expression at 1 to 5 uM after 72 hrs by RT-PCR analysis; type: functional, cell-based; in short: as §5
# [19] = Induction of cell death in human Gingival fibroblast assessed as live cell at 1 uM after 72 hrs by flow cytometry (reference value: 97%); type: cell-based; conditions: gingival fibroblasts, read-out: Activity
# [20] = system: Fibroblast; test: Effect on p21 mRNA expression in human Gingival fibroblast at 1 uM after 72 hrs by RT-PCR method; type: ADME, cell-based; in short: as §5
# [21] = system: Fibroblast; test: Induction of cell cycle arrest in human Gingival fibroblast assessed as accumulation at G2/M phase at 1 uM incubated for 72 hrs by flow cytometry (reference value: 14.9%); type: cell-based; in short: as §3
# [22] = system: Fibroblast; test: Downregulation of LPS-induced IL-8 expression in human Gingival fibroblast at 1 to 5 uM after 72 hrs by RT-PCR analysis; type: functional, cell-based
# In short: (§6)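 hGF (3500 cells/cm2) in complete medium, 1–5 μM for 72 h with or without LPS (1 μg/mL). Total RNA extracted, then real-time RT-PCR. mRNA normalized to β-actin and relative expression calculated from Ct. Specificity checked by melting curve and gel. Fold change vs control set to 1. Mean ± SD of two independent experiments in duplicate.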
# [23] = system: Fibroblast; test: Induction of cell death in human Gingival fibroblast assessed as dead cell at 1 uM after 72 hrs by flow cytometry (reference value: 3%); type: cell-based
# [24] = system: Fibroblast; test: Protection against H202-induced cell cycle blockade in human Gingival fibroblast assessed as accumulation at S phase at 1 to 5 uM after 72 hrs by flow cytometry (reference value: 11.6%); type: functional; in short: as §3
# [25] = system: Fibroblast; test: Antioxidant activity in human Gingival fibroblast assessed as reduction in H202-induced intracellular ROS level by measuring ROS production at 1 to 5 uM after 72 hrs by H2DCFDA staining based fluorescence method (reference value: 181.9 +/- 7.4%); type: functional; design: scale not given: the % may be the effect or the level left; in short: as §4
# [26] = system: Fibroblast; test: Induction of cell proliferation in human Gingival fibroblast at 1 uM after 72 hrs by MTS assay; type: functional; in short: as §2
# [27] = system: Fibroblast; test: Upregulation of IL-10 expression in LPS-stimulated human Gingival fibroblast at 1 to 5 uM after 72 hrs by RT-PCR analysis; type: functional, cell-based; in short: as §6
# [28] = system: Fibroblast; test: Downregulation of LPS-induced IL-6 expression in human Gingival fibroblast at 1 to 5 uM after 72 hrs by RT-PCR analysis; type: functional, cell-based; in short: as §6
# [29] = system: Fibroblast; test: Induction of cell cycle arrest in human Gingival fibroblast assessed as accumulation at G0/G1 phase at 1 uM incubated for 72 hrs by flow cytometry (reference value: 76.3%); type: cell-based; in short: as §3
# [30] = system: Fibroblast; test: Protection against H202-induced cell death in human Gingival fibroblast assessed as dead cell at 1 to 5 uM after 72 hrs by flow cytometry (reference value: 14.9%); type: functional
compound,measurement,setting,value
O=c1c(O)c(-c2ccc(O)cc2)oc2cc(O)cc(O)c12 [KAEMPFEROL],growth inhibition (GI),[1],Toxic
same,Activity,[2],inactive
O=c1c(O)c(-c2ccc(O)c(O)c2)oc2cc(O)cc(O)c12 [QUERCETIN],growth inhibition (GI),[1],Toxic
same,Activity,[2],inactive
same,Activity,[3],Active
C[C@@H]1O[C@@H](Oc2cc(O)c3c(=O)c(O[C@@H]4O[C@H](CO)[C@H](O)[C@H](O)[C@H]4O[C@@H]4O[C@H](CO)[C@@H](O)[C@H](O)[C@H]4O)c(-c4ccc(O)c(O)c4)oc3c2)[C@H](O)[C@H](O)[C@H]1O,growth inhibition (GI),[4],Toxic
O=c1c(O[C@@H]2O[C@H](CO)[C@H](O)[C@H](O)[C@H]2O[C@@H]2O[C@H](CO)[C@@H](O)[C@H](O)[C@H]2O)c(-c2ccc(O)cc2)oc2cc(O)cc(O)c12,growth inhibition (GI),[4],Toxic
CC(=O)N[C@@H](CS)C(=O)O [ACETYLCYSTEINE],Activity,[5],6.4%
same,Activity,[6],18.5%
same,Activity,[7],74.1%
same,Activity,[8],109.7%
same,Activity,[9],72.7%
C[C@@H]1O[C@@H](Oc2cc(O)c3c(=O)c(O[C@@H]4O[C@H](CO)[C@H](O)[C@H](O)[C@H]4O[C@@H]4O[C@H](CO)[C@@H](O)[C@H](O)[C@H]4O)c(-c4ccc(O)cc4)oc3c2)[C@H](O)[C@H](O)[C@H]1O,Activity,[10],Active
same,Activity,[7],68.8%
same,Activity,[11],14.2%
same,Activity,[12],90%
same,Activity,[13],69.8%
same,Activity,[14],4.8%
same,Activity,[15],Active
same,Activity,[16],Toxic
same,Activity,[3],Active
same,Activity,[17],Non-Toxic
same,Activity,[18],Active
same,"viability at 72 h, 1 µM",[19],93.3%
same,Activity,[20],Non-Toxic
same,Activity,[21],10.5%
same,Activity,[22],Active
same,Activity,[23],6.7%
same,Activity,[24],13%
same,Activity,[25],124.2%
same,Activity,[26],125.6%
same,Activity,[27],Active
same,Activity,[28],Active
same,Activity,[29],81.5%
same,Activity,[30],10%

# — ChEMBL document CHEMBL4613247, “Antioxidant Activity of Compounds Isolated from Elaeagnus umbellata Promotes Human Gingival Fibroblast Well-Being” (J Nat Prod, 2020)
